From ChEMBL document CHEMBL3351861, “New synthetic sulfone derivatives inhibit growth, adhesion and the leucine arylamidase APE2 gene expression of Candida albicans in vitro” (2015)
In brackets after ≈: the same amount, converted by molar mass. Activity calls are given as the source filed them. No cut-off for these calls is given here.

Experiments:
Candida albicans [1] = test: Inhibition of cell adhesion of compound pre-treated Candida albicans CAI4 expressing delta-efg1/delta-cph1 gene to human Caco2 cells assessed as cell adhesion level at 2 ug/ml pre-incubated for 18 hrs by colony counting method (reference value: 1.22 +/- 0.78%); type: functional, Caco-2; design: scale not given: the % may be the effect or the level left
Candida albicans [2] = test: Antifungal activity against Candida albicans CAI4 expressing delta-efg1 (EFG1) gene assessed as growth inhibition at 4 ug/ml by CLSI M27-A3 method; type: functional; conditions: read-out: GI
Summary of the method: (§1)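 CLSI M27-A3 broth microdilution in RPMI, read after 48 h. Strains pre-grown 18 h in YEPD at 30°C. Final inoculum 0.5×10^2–2.5×10^3 cells/ml. Two-fold dilutions in RPMI came from a 1600 µg/ml stock in water with 9% DMSO; final DMSO was 0.09%. OD405 read, % inhibition = 100 − (CTW−SCW)/(GCW−SCW). Triplicate on three occasions, mean±SD.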

Candida albicans [3] = test: Antifungal activity against Candida albicans CAI4 expressing delta-cph1 gene assessed as growth inhibition at by CLSI M27-A3 method; type: functional
Candida albicans [4] = test: Inhibition of cell adhesion of compound pre-treated Candida albicans SC5314 to human Caco2 cells assessed as cell adhesion level at 8 ug/ml pre-incubated for 2 hrs by colony counting method (reference value: 1.1 +/- 1.1%); design: scale not given: the % may be the effect or the level left
Candida albicans [5] = test: Antifungal activity against Candida albicans CAI4 expressing delta-efg1 (EFG1) gene assessed as growth inhibition at 8 ug/ml by CLSI M27-A3 method; type: functional; conditions: read-out: GI; summary of the method: as §1
Candida albicans [6] = test: Antifungal activity against Candida albicans CAI4 expressing delta-efg1 gene assessed as growth inhibition at 2 ug/ml by CLSI M27-A3 method; type: functional; conditions: read-out: GI
Summary of the method: (§2)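 CLSI M27-A3 broth microdilution in RPMI. Final inoculum 0.5×10^2 to 2.5×10^3 cells/ml. Seven two-fold concentrations from 0.25 to 16 µg/ml, with DMSO held at 0.09% (v/v) in all wells. Compound-free growth controls and sterility controls are run for each strain. […] Triplicate on three occasions.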

Candida albicans [7] = test: Antifungal activity against Candida albicans CAI4 expressing delta-efg1 gene assessed as growth inhibition at 1 ug/ml by CLSI M27-A3 method; type: functional; conditions: read-out: GI; summary of the method: as §2
Candida albicans [8] = test: Antifungal activity against Candida albicans CAI4 expressing delta-cph1 (CPH1) gene assessed as growth inhibition at 2 ug/ml by CLSI M27-A3 method; type: functional; conditions: read-out: GI; summary of the method: as §1
Candida albicans [9] = test: Antifungal activity against Candida albicans CAI4 expressing delta-cph1/delta-efg1 gene assessed as growth inhibition at 4 ug/ml by CLSI M27-A3 method; type: functional; conditions: read-out: GI; summary of the method: as §1
Candida albicans [10] = test: Inhibition of cell adhesion of compound pre-treated Candida albicans CAI4 expressing delta-cph1 (CPH1) gene to human Caco2 cells assessed as cell adhesion level at 8 ug/ml pre-incubated for 18 hrs by colony counting method (reference value: 5.37 +/- 12.4%); type: functional, Caco-2; design: scale not given: the % may be the effect or the level left
Candida albicans [11] = test: Antifungal activity against Candida albicans CAI4 expressing delta-efg1 (EFG1) gene assessed as growth inhibition at 16 ug/ml by CLSI M27-A3 method; type: functional; conditions: read-out: GI; summary of the method: as §1
Candida albicans [12] = test: Inhibition of cell adhesion of compound pre-treated Candida albicans CAI4 expressing delta-cph1 gene to human Caco2 cells assessed as cell adhesion level at 2 ug/ml pre-incubated for 18 hrs by colony counting method (reference value: 1.6 +/- 0.65%); type: functional, Caco-2; design: scale not given: the % may be the effect or the level left
Candida albicans [13] = test: Antifungal activity against Candida albicans CAI4 expressing delta-cph1/delta-efg1 gene assessed as growth inhibition at by CLSI M27-A3 method; type: functional
Candida albicans [14] = test: Antifungal activity against Candida albicans CAI4 expressing delta-cph1 (CPH1) gene assessed as growth inhibition at 0.5 ug/ml by CLSI M27-A3 method; type: functional; conditions: read-out: GI; summary of the method: as §1
Candida albicans [15] = test: Antifungal activity against Candida albicans 90028 assessed as growth inhibition at 2 ug/ml by CLSI M27-A3 method; type: functional; conditions: read-out: GI; summary of the method: as §1
Candida albicans [16] = test: Antifungal activity against Candida albicans CAI4 expressing delta-cph1/delta-efg1 gene assessed as growth inhibition at 0.5 ug/ml by CLSI M27-A3 method; type: functional; conditions: read-out: GI; summary of the method: as §1
Candida albicans [17] = test: Antifungal activity against Candida albicans CAI4 expressing delta-efg1 gene assessed as growth inhibition at 8 ug/ml by CLSI M27-A3 method; type: functional; conditions: read-out: GI; summary of the method: as §2
Candida albicans [18] = test: Inhibition of cell adhesion of compound pre-treated Candida albicans CAI4 expressing delta-efg1 (EFG1) gene to human Caco2 cells assessed as cell adhesion level at 8 ug/ml pre-incubated for 18 hrs by colony counting method (reference value: 2.6 +/- 2.33%); type: functional, Caco-2; design: scale not given: the % may be the effect or the level left
Candida albicans [19] = test: Inhibition of cell adhesion of compound pre-treated Candida albicans CAI4 expressing delta-cph1 gene to human Caco2 cells assessed as cell adhesion level at 4 ug/ml pre-incubated for 18 hrs by colony counting method (reference value: 1.6 +/- 0.65%); type: functional, Caco-2; design: scale not given: the % may be the effect or the level left
Candida albicans [20] = test: Reduction in APE2 gene expression in compound pre-treated Candida albicans 90028 grown under YEPD medium at 16 ug/ml pre-treated for 2 hrs measured after 18 hrs by RT-PCR method; type: functional
Summary of the method: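 Blastoconidia from YEPD (10^4 cfu/ml) are washed and exposed 2 h to 16 µg/ml sulfone in YEPD. They are then washed and regrown 18 h at 30°C in YEPD before RNA extraction. Real-time RT-PCR uses SYBR Green with 250 nM primers and 60 ng cDNA: 95°C 15 min, then 45 cycles of 94°C 15 s and 60°C 1 min, plus a dissociation curve. APE2 is normalized to ACT1 by 2^-ΔΔCt with strain 90028 as calibrator; three experiments.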

Candida albicans [21] = test: Reduction in APE2 gene expression in compound pre-treated Candida albicans CAI4 expressing delta-cph1/delta-efg1 gene grown on human Caco2 cells monolayer at 16 ug/ml pre-treated for 2 hrs measured after 6 hrs by RT-PCR method; type: functional, Caco-2
Summary of the method: (§3)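 Blastoconidia are pre-incubated 2 h with 16 µg/ml sulfone in RPMI. They are then washed, resuspended in RPMI and placed on Caco-2 monolayers at 37°C, with RNA taken at 6 or 18 h. Real-time RT-PCR uses SYBR Green with 250 nM primers and 60 ng cDNA: 95°C 15 min, then 45 cycles of 94°C 15 s and 60°C 1 min, plus a melt curve. APE2 is normalized to ACT1 by 2^-ΔΔCt with 90028 as calibrator; three experiments.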

Candida albicans [22] = test: Inhibition of hyphae formation in Candida albicans 90028 assessed as appearance of spherical blastoconidia with polarly located budding without filament formation at 16 ug/ml incubated for 18 hrs by phase contrast microscopy
Candida albicans [23] = test: Reduction in APE2 gene expression in compound pre-treated Candida albicans CAI4 expressing delta-cph1 gene grown on human Caco2 cells monolayer at 16 ug/ml pre-treated for 2 hrs measured after 6 hrs by RT-PCR method; type: functional, Caco-2; summary of the method: as §3

In the case of `O=[N+]([O-])c1cc(S(=O)(=O)C(Cl)(Cl)Br)ccc1Cl`, the Activity (Candida albicans [1]) is reported as 0.78%, the inhibition of growth at 4 µg/mL (Candida albicans [2]) is reported as 99.3% and the MIC90 (Candida albicans [3]) is reported as 16 µg/mL (≈ 41.7 µM). It also gave an Activity (Candida albicans [4]) of 0.36%, an inhibition of growth at 8 µg/mL (Candida albicans [5]) of 99.4% and an inhibition of growth at 2 µg/mL (Candida albicans [6]) of 98.9%. The inhibition of growth at 1 µg/mL (Candida albicans [7]) was 98.5%, the inhibition of growth at 2 µg/mL (Candida albicans [8]) was 99.2% and the inhibition of growth at 4 µg/mL (Candida albicans [9]) was 99%. The Activity (Candida albicans [10]) was 2.78%, the inhibition of growth at 16 µg/mL (Candida albicans [11]) was 99.5% and the Activity (Candida albicans [12]) was 0.43%. It also gave an MIC90 (Candida albicans [13]) of 16 µg/mL (≈ 41.7 µM), an inhibition of growth at 0.5 µg/mL (Candida albicans [14]) of 97.1% and an inhibition of growth at 2 µg/mL (Candida albicans [15]) of 98.9%. For the same molecule, the inhibition of growth at 0.5 µg/mL (Candida albicans [16]) was 98.6%, the inhibition of growth at 8 µg/mL (Candida albicans [17]) was 99.5% and the Activity (Candida albicans [18]) was 1.13%. For the same molecule, the Activity (Candida albicans [19]) was 0.55%.
`O=[N+]([O-])c1cc(S(=O)(=O)C(Cl)Cl)ccc1Cl` showed an Activity (Candida albicans [1]) of 0.47%, an inhibition of growth at 4 µg/mL (Candida albicans [2]) of 98.5% and an MIC90 (Candida albicans [3]) of 16 µg/mL (≈ 52.5 µM). The inhibition of growth at 8 µg/mL (Candida albicans [5]) was 98.9%, the inhibition of growth at 2 µg/mL (Candida albicans [6]) was 99.4% and the inhibition of growth at 1 µg/mL (Candida albicans [7]) was 99.4%. The inhibition of growth at 2 µg/mL (Candida albicans [8]) was 98.6%, the inhibition of growth at 4 µg/mL (Candida albicans [9]) was 99.2% and the Activity (Candida albicans [10]) was 0.71%. The inhibition of growth at 16 µg/mL (Candida albicans [11]) was 99.2%, the Activity (Candida albicans [12]) was 0.8% and the MIC90 (Candida albicans [13]) was 16 µg/mL (≈ 52.5 µM). The inhibition of growth at 0.5 µg/mL (Candida albicans [14]) was 96.7%, the inhibition of growth at 2 µg/mL (Candida albicans [15]) was 99.5% and the inhibition of growth at 0.5 µg/mL (Candida albicans [16]) was 99.1%. For the same molecule, the inhibition of growth at 8 µg/mL (Candida albicans [17]) was 99.4%, the Activity (Candida albicans [18]) was 1.18% and the Activity (Candida albicans [19]) was 0.99%.
Molecule `NNc1ccc(S(=O)(=O)C(Cl)(Br)Br)cc1[N+](=O)[O-]` has an Activity (Candida albicans [1]) of 2.94%, a ΔCt (Candida albicans [20]) of 2.82 and an inhibition of growth at 4 µg/mL (Candida albicans [2]) of 99.3%. For the same molecule, the MIC90 (Candida albicans [3]) was 4 µg/mL (≈ 9.45 µM), the Activity (Candida albicans [4]) was 0.45% and the “fold change (FC)” value (Candida albicans [21]) was 10.26. It also gave an inhibition of growth at 8 µg/mL (Candida albicans [5]) of 99.8%, an inhibition of growth at 2 µg/mL (Candida albicans [6]) of 99.7% and an inhibition of growth at 1 µg/mL (Candida albicans [7]) of 99.5%. The inhibition of growth at 2 µg/mL (Candida albicans [8]) was 99.3%, the inhibition of growth at 4 µg/mL (Candida albicans [9]) was 100% and the Activity (Candida albicans [10]) was 0.9%. It also gave an inhibition of growth at 16 µg/mL (Candida albicans [11]) of 99.8%, an Activity (Candida albicans [12]) of 0.51% and an MIC90 (Candida albicans [13]) of 4 µg/mL (≈ 9.45 µM). The inhibition of growth at 0.5 µg/mL (Candida albicans [14]) was 98.8%, the inhibition of growth at 2 µg/mL (Candida albicans [15]) was 99.6% and the inhibition of growth at 0.5 µg/mL (Candida albicans [16]) was 97%. For the same molecule, the inhibition of growth at 8 µg/mL (Candida albicans [17]) was 100%, the Activity (Candida albicans [22]) was “Active” and the Activity (Candida albicans [19]) was 0.22%. The “fold change (FC)” value (Candida albicans [23]) was 10.83.
